The values that follow come from ChEMBL document CHEMBL3856209, “Novel pyrazolopyridine derivatives as potential angiogenesis inhibitors: Synthesis, biological evaluation and transcriptome-based mechanistic analysis” (Eur J Med Chem, 2016).

Assay [1] has as its system HUVEC. Briefly: Effect on SLC30A7 gene expression in serum-starved HUVEC after 24 hrs by microarray analysis relative to control. Format: functional, Homo sapiens.
The test system of assay [2] is HUVEC. Put plainly: Effect on PNISR gene expression in serum-starved HUVEC after 24 hrs by microarray analysis relative to control. Format: functional, Homo sapiens. In outline: (§1)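 Serum-starved confluent HUVEC (pooled from 3–5 donors, passage ≤4) were treated with 2 μM compound or vehicle in 2.5% FBS for 6 h or 24 h, and total RNA was isolated. Hybridization was on Illumina Human-HT12. Data were processed with bgAdjust, vst and rsn normalization. Changes versus DMSO were called by moderated paired t-test at p < 0.05 and |log2 fold change| > 0.5.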

In assay [3] the test system is HUVEC. Briefly: Effect on ASPM gene expression in serum-starved HUVEC after 6 hrs by microarray analysis relative to control. Format: functional, Homo sapiens. In outline:
(§2)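 Serum-starved confluent HUVEC treated with 2 μM compound or DMSO in 2.5% FBS for 6 h or 24 h; RNA hybridized to Illumina Human-HT12 arrays. Data background-corrected, vst-transformed and rsn-normalized. Differential probes called by moderated paired t-test (limma) at p < 0.05 and log2 fold change >|0.5| vs DMSO.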

For assay [4], the system named is HUVEC. Put plainly: Effect on CENPA gene expression in serum-starved HUVEC after 6 hrs by microarray analysis relative to control. Format: functional, Homo sapiens. In outline:
as §2

Assay [5] has as its system HUVEC. Put plainly: Effect on FILIP1L gene expression in serum-starved HUVEC after 24 hrs by microarray analysis relative to control. Format: functional, Homo sapiens. In outline: (§3)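 Confluent, serum-starved HUVEC (pooled from 3–5 donors, passage ≤4) treated with 2 μM compound or vehicle with 2.5% FBS for 6 h or 24 h. Total RNA hybridized to Illumina Human-HT12 arrays. Data were background-corrected, vst-transformed and rsn-normalized. Hits called by moderated paired t-test versus DMSO-treated cells, p < 0.05 and log2 fold change >|0.5|.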

Assay [6] has as its system HUVEC. Put plainly: Effect on FILIP1L gene expression in serum-starved HUVEC after 6 hrs by microarray analysis relative to control. Format: functional, Homo sapiens. In outline: as §3
Assay [7] concerns HUVEC. Briefly: Effect on ANKRD1 gene expression in serum-starved HUVEC after 24 hrs by microarray analysis relative to control. Format: functional, Homo sapiens. In outline: as §2
Assay [8] concerns HUVEC. Put plainly: Effect on COL8A1 gene expression in serum-starved HUVEC after 6 hrs by microarray analysis relative to control. Format: functional, Homo sapiens. In outline:
as §3

Assay [9] has as its system HUVEC. Put plainly: Effect on FAM198B gene expression in serum-starved HUVEC after 6 hrs by microarray analysis relative to control. Format: functional, Homo sapiens. In outline:
(§4)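 Confluent serum-starved HUVEC (primary, pooled from 3–5 donors, passage ≤4) treated with 2 μM compound or DMSO vehicle in 2.5% FBS for 6 h or 24 h. Total RNA hybridized to Illumina Human-HT12 arrays, background-corrected, vst-transformed and rsn-normalized. Differential expression versus DMSO by moderated paired t-test (p < 0.05, |log2 fold change| > 0.5).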

Assay [10] relates to HUVEC. Briefly: Effect on HLA-DPA1 gene expression in serum-starved HUVEC after 24 hrs by microarray analysis relative to control. Format: functional, Homo sapiens. In outline: as §3
Assay [11] has as its system HUVEC. Briefly: Effect on TUBB2B gene expression in serum-starved HUVEC after 24 hrs by microarray analysis relative to control. Format: functional, Homo sapiens.
Assay [12] has as its system HUVEC. Put plainly: Effect on KRT18P55 gene expression in serum-starved HUVEC after 6 hrs by microarray analysis relative to control. Format: functional, Homo sapiens. In outline: as §1
Assay [13] relates to HUVEC. Put plainly: Effect on SPRY4 gene expression in serum-starved HUVEC after 24 hrs by microarray analysis relative to control. Format: functional, Homo sapiens.
For assay [14], the system named is HUVEC. Put plainly: Effect on SERPINB2 gene expression in serum-starved HUVEC after 24 hrs by microarray analysis relative to control. Format: functional, Homo sapiens.
For assay [15], the system named is HUVEC. Briefly: Effect on ITGA10 gene expression in serum-starved HUVEC after 24 hrs by microarray analysis relative to control. Format: functional, Homo sapiens. In outline: as §3
Assay [16] concerns HUVEC. Briefly: Effect on IL1RL1 gene expression in serum-starved HUVEC after 24 hrs by microarray analysis relative to control. Format: functional, Homo sapiens.
For assay [17], the system named is HUVEC. Put plainly: Effect on HLA-DMA gene expression in serum-starved HUVEC after 24 hrs by microarray analysis relative to control. Format: functional, Homo sapiens.
Assay [18] deals with HUVEC. Briefly: Effect on MVD gene expression in serum-starved HUVEC after 24 hrs by microarray analysis relative to control. Format: functional, Homo sapiens. In outline: as §1
Assay [19] concerns HUVEC. Put plainly: Effect on TK1 gene expression in serum-starved HUVEC after 6 hrs by microarray analysis relative to control. Format: functional, Homo sapiens.
Assay [20] deals with HUVEC. Briefly: Effect on ITGB2 gene expression in serum-starved HUVEC after 6 hrs by microarray analysis relative to control. Format: functional, Homo sapiens.
Assay [21] concerns HUVEC. Put plainly: Effect on CCNA2 gene expression in serum-starved HUVEC after 6 hrs by microarray analysis relative to control. Format: functional, Homo sapiens. In outline: as §2
For assay [22], the system named is HUVEC. Put plainly: Effect on RNU1-28P gene expression in serum-starved HUVEC after 6 hrs by microarray analysis relative to control. Format: functional, Homo sapiens.
Assay [23] concerns HUVEC. Briefly: Effect on RNU4ATAC gene expression in serum-starved HUVEC after 24 hrs by microarray analysis relative to control. Format: functional, Homo sapiens.
Assay [24] concerns HUVEC. Put plainly: Effect on GINS2 gene expression in serum-starved HUVEC after 6 hrs by microarray analysis relative to control. Format: functional, Homo sapiens. In outline: as §3
The subject of assay [25] is HUVEC. Briefly: Effect on ANGPT2 gene expression in serum-starved HUVEC after 6 hrs by microarray analysis relative to control. Format: functional, Homo sapiens. In outline:
as §2

Assay [26] has as its system HUVEC. Put plainly: Effect on NR2F1 gene expression in serum-starved HUVEC after 6 hrs by microarray analysis relative to control. Format: functional, Homo sapiens. In outline: as §1
Assay [27] relates to HUVEC. Briefly: Effect on DBI gene expression in serum-starved HUVEC after 6 hrs by microarray analysis relative to control. Format: functional, Homo sapiens. In outline:
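Serum-starved confluent HUVEC (primary, pooled from 3–5 donors, passage ≤4) treated with 2 μM test compound or DMSO vehicle (working dilutions ≤0.1% v/v) in presence of 2.5% FBS for 6 h or 24 h; total RNA hybridized to Illumina Human-HT12 arrays; background correction, vst, rsn normalization; moderated paired t-test versus DMSO, thresholds p < 0.05 and log2 fold change >|0.5|.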

For assay [28], the system named is HUVEC. Briefly: Effect on F2RL1 gene expression in serum-starved HUVEC after 6 hrs by microarray analysis relative to control. Format: functional, Homo sapiens. In outline: as §4
The subject of assay [29] is HUVEC. Briefly: Effect on ACLY gene expression in serum-starved HUVEC after 6 hrs by microarray analysis relative to control. Format: functional, Homo sapiens. In outline:
as §2

Assay [30] relates to HUVEC. Briefly: Effect on FDPS gene expression in serum-starved HUVEC after 24 hrs by microarray analysis relative to control. Format: functional, Homo sapiens. In outline: as §3
Assay [31] relates to HUVEC. Put plainly: Effect on SULT1C4 gene expression in serum-starved HUVEC after 24 hrs by microarray analysis relative to control. Format: functional, Homo sapiens.
Assay [32] can be described thus: Downregulation of CDC20 gene expression in serum-starved HUVEC at 2 uM after 24 hrs by qRT-PCR analysis. Format: functional, cell-based. The note with it: Homo sapiens. In outline:
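Serum-starved confluent HUVEC treated with 2 μM compound or vehicle in 2.5% FBS for 24 h. Total RNA isolated and qRT-PCR run in triplicate (95 °C 5 min; 40 cycles of 95 °C 5 s, 58 °C 20 s, 72 °C 5 s), normalized to RPS18S. Fold change vs control, n = 3.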
For orientation: Quantitative PCR measures a nucleic acid by following its amplification.

Assay [33] relates to HUVEC. Briefly: Effect on HJURP gene expression in serum-starved HUVEC after 24 hrs by microarray analysis relative to control. Format: functional, Homo sapiens. In outline:
as §3

The subject of assay [34] is HUVEC. Briefly: Effect on HLA-DPA1 gene expression in serum-starved HUVEC after 6 hrs by microarray analysis relative to control. Format: functional, Homo sapiens. In outline:
as §3

Assay [35] concerns HUVEC. Put plainly: Effect on HMGB2 gene expression in serum-starved HUVEC after 6 hrs by microarray analysis relative to control. Format: functional, Homo sapiens.

Active and inactive are the calls of the source.

Turning to `COc1ccc(Cn2nc(-c3ccccc3)c3cc(Cl)nc(N4CCNCC4)c32)cc1`, the log2FC in the assay on HUVEC [1] was determined as 0.0778; in the assay with HUVEC [2] it was 0.0521; with HUVEC [5] it was 0.0497; in the assay on HUVEC [6], 0.5185. The “fold change (FC)” value is 0.1684 in the assay on HUVEC [3] and 0.0058 in the assay on HUVEC [4].

As to `COc1ccc(Cn2nc(-c3ccccc3)c3cc(Nc4ccc(N5CCN(C)CC5)cc4)nc(N4CCN(C)CC4)c32)cc1`, the log2FC in the assay with HUVEC [7] is given as 0.2203; in the assay with HUVEC [10] it was -0.863; in the assay on HUVEC [11], 0.8576; in the assay on HUVEC [12], -0.0175; with HUVEC [14] it was -0.6601; in the assay with HUVEC [15], 0.5991. The log2FC with HUVEC [18] was 1.3802; in the assay with HUVEC [19] it was -0.2736; in the assay with HUVEC [21] it was -0.1788; in the assay with HUVEC [22], -0.7994; in the assay on HUVEC [23], -0.0618; in the assay with HUVEC [24], -0.1389. In addition, the log2FC is recorded as -0.2125 with HUVEC [26], 0.8398 in the assay with HUVEC [30], 0.5208 in the assay with HUVEC [31] and -0.6338 with HUVEC [33]. Further, the “fold change (FC)” value in the assay on HUVEC [8] was 0.2137; with HUVEC [9], 0.7445; in the assay with HUVEC [13] it was 0.9471; with HUVEC [16], -0.5903; with HUVEC [17], -0.8514; in the assay with HUVEC [20], 1.3289. Moreover, the “fold change (FC)” value is listed as 0.2528 with HUVEC [25]; 0.0722 in the assay with HUVEC [27]; 0.5398 with HUVEC [28]; 0.4312 in the assay on HUVEC [29]; 0.6583 with HUVEC [34]; -0.0362 with HUVEC [35]. Moreover, the outcome in assay [32] was Active.
